From article PMC3417756 (Bioorganic & medicinal chemistry, 2012)

Legend:
[1] = MTT cytotoxicity assay in murine macrophage cells; format: cell-based; conditions: mouse, RAW 264.7 murine macrophage cells
NF-κB = assay: LPS-induced NF-κB luciferase reporter assay in RAW264.7 cells; format: cell-based; conditions: Mus musculus, RAW264.7, read-out: inhibition of NF-κB
How it was run: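 RAW264.7 cells stably transfected with an NF-κB luciferase reporter were seeded at 5 × 10^4 cells per well in 96-well plates. After 24 h recovery, cells were exposed to test compound plus LPS (100 ng/mL) for 18 h. Lysates were mixed with luciferase assay reagent and luminescence was read. IC50 is given as mean ± SE, n = 3.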

RAW 264.7 cells = assay: MTT cytotoxicity assay in murine macrophage cells; format: cell-based
phosphorylation of IκBα = assay: Western blot analysis of phosphorylation of IκBα in RAW264.7 cells; format: cell-based, mouse; conditions: increasing concentrations, in the presence of LPS, 4 hr
How it was run: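 Cells were grown to near confluency and dosed with LPS plus compound at 37 °C. Lysates were made in SDS/2-mercaptoethanol loading buffer, sonicated 15 s and heated at 99.9 °C for 5 min. Proteins were run on 4–15% polyacrylamide SDS gels and transferred to membrane, which was blocked with 5% milk for 1 h. Probes were anti-phospho-IκB and anti-IκB (1:1000) with HRP secondary (1:3000, 1 h, room temperature), detected by chemiluminescence on X-ray film; β-actin served as control.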

[2] = test system: nitric oxide (NO) production; assay: Griess assay of LPS stimulated nitric oxide production in RAW264.7 cells; format: cell-based, murine; conditions: concentrations up to 10 μM
How it was run: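 RAW264.7 cells were plated in RPMI1640 and held 24 h at 37 °C. Medium was replaced, then compound and E. coli 055:B5 LPS were added. Culture supernatant was reacted with Griess reagent (0.5% sulfanilamide, 0.05% N-1-naphthylethylenediamine dihydrochloride, 2.5% H3PO4) for 30 min at room temperature in the dark. Absorbance was read at 530 nm and converted to nitrite using a sodium nitrite standard curve.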

iNOS = assay: qPCR of LPS-induced iNOS expression in RAW264.7 cells; format: cell-based, mouse; conditions: concentrations up to 10 μM; data not shown
How it was run: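 RAW264.7 cells were co-treated with LPS (100 ng/mL) and compound at 0.01–10 μM. Total RNA (0.5 μg) was DNase I-treated and reverse transcribed, and cDNAs were pooled per condition. SYBR Green real-time PCR array was normalised to GAPDH. Data come from three independent experiments and were compared by one-way ANOVA (p<0.05).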

HCT-116 cells = assay: Human colon tumor HCT-116 cytotoxicity assay; format: cell-based; conditions: HCT-116, read-out: IC50 HCT-116

SMILES	IC50 at 18 h [1] [µM]	IC50 (NF-κB) [nM]	cytotoxicity to RAW 264.7 macrophage immune cells (in words) (RAW 264.7 cells)	IκBα phosphorylation (phosphorylation of IκBα)	inhibition of LPS stimulated NO production [2]	effect on iNOS expression (iNOS)	IC50 (HCT-116 cells) [µM]
CC1=C(O)C(=O)C=C2C1=CC=C1[C@@]2(C)CC[C@@]2(C)[C@@H]3C[C@](C)(C(=O)O)CC[C@]3(C)CC[C@]12C [compound 5, celastrol, reference compound]	> 50						
CCCCCCCCCCCCCC(=O)O[C@H]1CC[C@H](NC(=O)[C@H](OC)[C@H](O)[C@@H](O)[C@H](O)/C=C/C(C)C)C(=O)NC1 [compound 6, bengamide A]	> 50	80	without cytotoxicity	clear decrease in the levels of observed IκBα phosphorylation	Neither 6 nor 7 showed NO inhibition activity	Neither 6 nor 7 showed NO inhibition activity or an effect on iNOS expression	
CCCCCCCCCCCCCC(=O)O[C@H]1CC[C@H](NC(=O)[C@H](OC)[C@H](O)[C@@H](O)[C@H](O)/C=C/C(C)C)C(=O)N(C)C1 [compound 7, bengamide B]	> 50	90	without cytotoxicity	clear decrease in the levels of observed IκBα phosphorylation	Neither 6 nor 7 showed NO inhibition activity	Neither 6 nor 7 showed NO inhibition activity or an effect on iNOS expression	
CO[C@@H](C(=O)N[C@H]1CCCCNC1=O)[C@H](O)[C@@H](O)[C@H](O)/C=C/C(C)C [compound 8, bengamide E]	> 50			clear decrease in the levels of observed IκBα phosphorylation			
CO[C@@H](C(=O)N[C@H]1CC[C@@H](OC(=O)C2CCCCC2)CN(C)C1=O)[C@H](O)[C@@H](O)[C@H](O)/C=C/C(C)(C)C [compound 12, LAF 389, reference compound]	> 50						
CCC(C)/C=C/[C@@H](O)[C@H](O)[C@@H](O)[C@@H](OC)C(=O)N[C@H]1CCCCNC1=O (stereo partly shown) [compound 13, bengamide E’]	> 50						
CCC(C)/C=C/[C@@H](O)[C@H](O)[C@@H](O)[C@@H](OC)C(=O)N[C@H]1CCCCN(C)C1=O (stereo partly shown) [compound 14, bengamide F’]	> 50						5.1
